{"source": "ChEMBL document CHEMBL1121573", "about": "“2-(Aminomethyl)phenols, a new class of saluretic agents. 1. Effects of nuclear substitution” (J Med Chem, 1980)", "key": {"Rattus norvegicus [1]": {"system": "Rattus norvegicus", "assay": "Evaluated for salidiuretic activity measured as sodium ion excretion in Rat, administered orally at a dose of 50 mg/kg", "type": "functional, Urine", "parameters": "unit not given beside the values", "settings": "route oral", "method_in_brief": "(§1)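 Female Charles-River rats (150–170 g), overnight on sugar diet with water ad libitum. Compound dissolved in DMF, diluted with water containing Tween 80 (final 4% DMF), given po in 5.0 mL; concurrent vehicle placebo. Three rats per metabolism cage; 0–5 h urine analysed for Na+, K+, Cl-. Values: mequiv × 100 per cage, geometric means of three cages per dose; scored 0–6 by Na+.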"}, "Canis familiaris [2]": {"system": "Canis familiaris", "assay": "Salidiuretic activity in dog following i.v. dosing at 5 mg/kg", "type": "functional, Canis lupus familiaris, Urine", "parameters": "unit not given beside the values", "settings": "route intravenous", "method_in_brief": "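Conditioned female mongrel dogs, postabsorptive, got a 500 mL oral water load 1 h before pentobarbital anesthesia (30 mg/kg iv). After replicate 15-min control collections, compound was given as an iv stat injection.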"}, "Rattus norvegicus [3]": {"system": "Rattus norvegicus", "assay": "Oral diuretic activity was evaluated by measuring Cl- excretion in Rat at 27 mg/kg […] (0-5 hr)", "type": "ADME, organism-based, Urine", "parameters": "dose 27 mg/kg", "settings": "in vivo"}, "[4]": {"assay": "Compound administered orally at a dose of 5 mg/kg was evaluated for salidiuretic activity measured as sodium ion excretion in Rat", "type": "organism-based", "parameters": "dose 5 mg/kg", "settings": "Urine", "method_in_brief": "as §1"}, "Canis familiaris [5]": {"system": "Canis familiaris", "assay": "Oral diuretic activity was evaluated by measuring K+ excretion in dog at 5 mg/kg after ip administration (0-6 hr)", "type": "ADME, organism-based, Canis lupus familiaris, Urine", "parameters": "dose 5 mg/kg, route intraperitoneal", "settings": "in vivo", "method_in_brief": "(§2)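 Spontaneous urine was pooled with bladder urine collected by catheterization at 6 h. Volume was measured and Na+, K+ and Cl− were determined by standard methods. Values are geometric means.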"}, "Canis familiaris [6]": {"system": "Canis familiaris", "assay": "Oral diuretic activity was evaluated by measuring K+ excretion in dog at 10 mg/kg after ip administration (0-6 hr)", "type": "ADME, organism-based, Canis lupus familiaris, Urine", "parameters": "dose 10 mg/kg, route intraperitoneal", "settings": "in vivo", "method_in_brief": "as §2"}, "Rattus norvegicus [7]": {"system": "Rattus norvegicus", "assay": "Oral diuretic activity was evaluated by measuring Na+ excretion in Rat at 9 mg/kg after […] (0-5 hr)", "type": "ADME, organism-based, Urine", "parameters": "dose 9 mg/kg", "settings": "in vivo, ip", "method_in_brief": "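Female Charles-River rats (150–170 g) were kept overnight on a sugar diet with water ad libitum. Compound was dissolved in DMF, then diluted with water containing Tween 80 (3 drops/100 mL) to a final 4% DMF, and given po in 5.0 mL. Rats were housed three per metabolism cage. Urine from 0–5 h was analysed for Na+, K+ and Cl−, with concurrent placebo controls. Values are mequiv × 100 per cage, geometric mean of three cages per dose.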"}, "Rattus norvegicus [8]": {"system": "Rattus norvegicus", "assay": "Oral diuretic activity was evaluated by measuring Na+ excretion in Rat at 81 mg/kg […] (0-5 hr)", "type": "ADME, organism-based, Urine", "parameters": "dose 81 mg/kg", "settings": "in vivo"}, "Rattus norvegicus [9]": {"system": "Rattus norvegicus", "assay": "Maximum fall in mean arterial blood pressure was measured in SH rats when compound was administered at 3.75 mg/kg perorally", "type": "functional", "settings": "route oral"}, "Canis familiaris [10]": {"system": "Canis familiaris", "assay": "Oral diuretic activity was evaluated by measuring Na+ excretion in dog at 1 mg/kg after ip administration (0-6 hr)", "type": "ADME, organism-based, Canis lupus familiaris, Urine", "parameters": "dose 1 mg/kg, route intraperitoneal", "settings": "in vivo", "method_in_brief": "as §2"}, "Rattus norvegicus [11]": {"system": "Rattus norvegicus", "assay": "Compound administered orally at a dose of 81 mg/kg was evaluated for salidiuretic activity measured as sodium ion excretion in Rat", "type": "ADME, organism-based, Urine", "parameters": "dose 81 mg/kg, route oral", "settings": "in vivo, po", "method_in_brief": "as §1"}, "Canis familiaris [12]": {"system": "Canis familiaris", "assay": "Oral diuretic activity was evaluated by measuring Na+ excretion in dog at 10 mg/kg after ip administration (0-6 hr)", "type": "ADME, organism-based, Canis lupus familiaris, Urine", "parameters": "dose 10 mg/kg, route intraperitoneal", "settings": "in vivo", "method_in_brief": "as §2"}, "Canis familiaris [13]": {"system": "Canis familiaris", "assay": "Oral diuretic activity was evaluated by measuring Na+ excretion in dog at 5 mg/kg after ip administration (0-6 hr)", "type": "ADME, organism-based, Canis lupus familiaris, Urine", "parameters": "dose 5 mg/kg, route intraperitoneal", "settings": "in vivo", "method_in_brief": "as §2"}, "Rattus norvegicus [14]": {"system": "Rattus norvegicus", "assay": "Oral diuretic activity was evaluated by measuring Cl- excretion in Rat at 9 mg/kg […] (0-5 hr)", "type": "ADME, organism-based, Urine", "parameters": "dose 9 mg/kg", "settings": "in vivo", "method_in_brief": "(§3)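 Female Charles-River rats (150–170 g) were kept overnight on a sugar diet with water ad libitum. Test substance was dissolved in DMF and diluted with water containing Tween 80 to a final 4% DMF vehicle, then given po in 5.0 mL. Rats were housed three per metabolism cage, and 0–5 h urine was assayed for Na⁺, K⁺ and Cl⁻ alongside concurrent placebo groups. Values are mequiv × 100 per cage, geometric means of three cages per dose.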"}, "Rattus norvegicus [15]": {"system": "Rattus norvegicus", "assay": "Maximum fall in mean arterial blood pressure was measured in SH rats when compound was administered at 30 mg/kg perorally", "type": "functional", "settings": "route oral"}, "Rattus norvegicus [16]": {"system": "Rattus norvegicus", "assay": "Oral diuretic activity was evaluated by measuring K+ excretion in Rat at 27 mg/kg […] (0-5 hr)", "type": "ADME, organism-based, Urine", "parameters": "dose 27 mg/kg", "method_in_brief": "as §3"}, "[17]": {"assay": "Evaluated for salidiuretic activity measured as sodium ion excretion in Rat, administered orally at a dose of 16.5 mg/kg", "type": "organism-based", "parameters": "dose 16.5 mg/kg", "settings": "Urine", "method_in_brief": "as §1"}, "Rattus norvegicus [18]": {"system": "Rattus norvegicus", "assay": "Maximum fall in mean arterial blood pressure was measured in SH rats when compound was administered at 7.5 mg/kg perorally", "type": "functional", "settings": "route oral"}, "Canis familiaris [19]": {"system": "Canis familiaris", "assay": "Oral diuretic activity was evaluated by measuring K+ excretion in dog at 1 mg/kg after ip administration (0-6 hr)", "type": "ADME, organism-based, Canis lupus familiaris, Urine", "parameters": "dose 1 mg/kg, route intraperitoneal", "settings": "in vivo", "method_in_brief": "as §2"}, "Canis familiaris [20]": {"system": "Canis familiaris", "assay": "Oral diuretic activity was evaluated by measuring Cl- excretion in dog at 5 mg/kg after […] (0-6 hr)", "type": "ADME, organism-based, Canis lupus familiaris, Urine", "parameters": "dose 5 mg/kg, route intraperitoneal", "settings": "in vivo"}, "Rattus norvegicus [21]": {"system": "Rattus norvegicus", "assay": "Oral diuretic activity was evaluated by measuring Cl- excretion in Rat at 81 mg/kg after po administration (0-5 hr)", "settings": "in vivo"}, "Rattus norvegicus [22]": {"system": "Rattus norvegicus", "assay": "Oral diuretic activity was evaluated by measuring K+ excretion in Rat at 81 mg/kg after […] (0-5 hr)", "type": "ADME, organism-based, Urine", "parameters": "dose 81 mg/kg", "method_in_brief": "as §3"}, "Rattus norvegicus [23]": {"system": "Rattus norvegicus", "assay": "Oral diuretic activity was evaluated by measuring K+ excretion in Rat at 9 mg/kg […] (0-5 hr)", "type": "ADME, organism-based, Urine", "parameters": "dose 9 mg/kg", "method_in_brief": "as §3"}, "Canis familiaris [24]": {"system": "Canis familiaris", "assay": "Oral diuretic activity was evaluated by measuring Cl- excretion in dog at 10 mg/kg after […] (0-6 hr)", "type": "ADME, organism-based, Canis lupus familiaris, Urine", "parameters": "dose 10 mg/kg, route intraperitoneal", "settings": "in vivo"}}}
{"smiles": "NS(=O)(=O)c1cc(C(=O)O)c(NCc2ccco2)cc1Cl", "note": "[FUROSEMIDE]", "values": [{"measurement": "Diuretic activity", "setting": "Rattus norvegicus [1]", "result": 2.4}, {"measurement": "Diuretic activity", "setting": "Canis familiaris [2]", "result": 250}, {"measurement": "Diuretic activity", "setting": "Rattus norvegicus [3]", "result": 2.13}, {"measurement": "Diuretic activity", "setting": "[4]", "result": 0.5}, {"measurement": "Diuretic activity", "setting": "Canis familiaris [5]", "result": 7.3}, {"measurement": "Diuretic activity", "setting": "Canis familiaris [6]", "result": 8.4}, {"measurement": "Diuretic activity", "setting": "Rattus norvegicus [7]", "result": 0.07}, {"measurement": "Diuretic activity", "setting": "Rattus norvegicus [8]", "result": 2.44}, {"measurement": "MAP", "setting": "Rattus norvegicus [9]", "result": 12, "unit": "mmHg"}, {"measurement": "Diuretic activity", "setting": "Canis familiaris [10]", "result": 11.4}, {"measurement": "Diuretic activity", "setting": "Rattus norvegicus [11]", "result": 2.9}, {"measurement": "Diuretic activity", "setting": "Canis familiaris [12]", "result": 35}, {"measurement": "Diuretic activity", "setting": "Canis familiaris [13]", "result": 28.2}, {"measurement": "Diuretic activity", "setting": "Rattus norvegicus [14]", "result": 0.22}, {"measurement": "MAP", "setting": "Rattus norvegicus [15]", "result": 12, "unit": "mmHg"}, {"measurement": "Diuretic activity", "setting": "Rattus norvegicus [16]", "result": 0.55}, {"measurement": "Diuretic activity", "setting": "[17]", "result": 1.4}, {"measurement": "MAP", "setting": "Rattus norvegicus [18]", "result": 10, "unit": "mmHg"}, {"measurement": "Diuretic activity", "setting": "Canis familiaris [19]", "result": 4.1}, {"measurement": "Diuretic activity", "setting": "Canis familiaris [20]", "result": 37}, {"measurement": "Diuretic activity", "setting": "Rattus norvegicus [21]", "result": 3.7}, {"measurement": "Diuretic activity", "setting": "Rattus norvegicus [22]", "result": 0.77}, {"measurement": "Diuretic activity", "setting": "Rattus norvegicus [23]", "result": 0.14}, {"measurement": "Diuretic activity", "setting": "Canis familiaris [24]", "result": 43.8}]}
